Rows were chosen to be rich in hits. Some 3.5% of all compounds tested hit in one or more screens of this group.
RGS4 inh – inhibitors of human RGS4 | P49798 | B-score at 10 µM | AID 463165 | HEK293 M3R/RGS4 inducible, Fluo-4 calcium flux; active compounds read high; triggered by carbachol at its EC20 | 310,000 tested, 0.45% active;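 active = B-score, a plate-corrected calcium signal, over three deviations above library mean, with baseline fluorescence within five deviations of library mean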;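 also: RGS4 expression induced by doxycycline in cells with stable M3 receptor; B-score is computed from the integrated fluorescence ratio over baseline after carbachol; higher B-score means a larger calcium signal and so more RGS4 inhibition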
RGS4 pot – RGS4 potentiation or activation | HEK293 M3R/inducible RGS4, carbachol calcium flux Fluo4; active compounds read low | B-score at 10 µM | 310,000 tested, 0.92% active | AID 463111;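 active = B-score of the integrated calcium signal more than 4 SD below the library mean, with starting fluorescence not abnormally high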;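 also: negative B-score means reduced calcium response which marks RGS4 activation or potentiation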
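Material: Inducible-RGS4 HEK293 cells carrying M3 receptor; also added: carbachol at ECmax as muscarinic agonist stimulus; incubation: compound preincubation 20 min at room temperature before agonist; signal: Fluo4-AM (2 µM) calcium-flux fluorescence, kinetic read; measure: integrated calcium ratio converted to B score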
MrgX1 ag – agonists of human MrgX1 receptor; Q96LB2; MrgX1-HEK293 cells, Fluo-4 calcium fluorescence, agonist mode; active compounds read high; B-score at 10 µM; 310,000 tested, 0.44% active;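 active = calcium response B-score plate-corrected fluorescence ratio at least 3 library SD, with starting fluorescence B-score inside 5 SD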
Target sequence (Q96LB2 whole entry, looked up): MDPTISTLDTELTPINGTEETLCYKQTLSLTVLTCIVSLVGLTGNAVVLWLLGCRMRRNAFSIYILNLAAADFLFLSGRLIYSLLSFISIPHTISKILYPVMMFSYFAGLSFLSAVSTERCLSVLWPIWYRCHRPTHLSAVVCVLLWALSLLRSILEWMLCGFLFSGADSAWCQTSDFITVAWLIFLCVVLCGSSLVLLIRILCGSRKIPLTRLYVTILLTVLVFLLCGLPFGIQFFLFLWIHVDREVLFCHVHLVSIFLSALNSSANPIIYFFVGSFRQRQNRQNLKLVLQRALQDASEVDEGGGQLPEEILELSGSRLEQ
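Test system: Stable human MrgX1 HEK293 cell line | Schedule: Overnight plating before 1 h dye loading | Read-out basis: Baseline-normalised fluorescence change ratio, B-scored | Detection: Kinetic calcium dye fluorescence, Fluo-4 NW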
MrgX1 allo act – allosterically activates human MrgX1 receptor signaling; Q96LB2; MrgX1-HEK293, Fluo-4 calcium flux, FDSS; active compounds read high; 310,000 tested, 0.63% active; B-score at 10 µM; AID 588675;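 active = plate-corrected calcium response at least 3 library SD above typical, normal starting fluorescence, not activating the receptor alone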;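 also: compound read alongside a low EC10 to EC30 dose of BAM8-22 agonist; peak minus trough fluorescence over baseline measured at the second addition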
MrgX1 antagonist – blocks BAM8-22 activation of human MrgX1 receptor; MRGX1-HEK293 calcium flux, Fluo-4, BAM8-22 antagonism; active compounds read low; AID 588676; Q96LB2; 310,000 tested, 1.3% active; B-score at 10 µM;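 active = calcium-response B-score plate-corrected more than 3 library SD below zero, starting fluorescence within 5 deviations, no agonist response on first addition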;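 also: peak minus trough fluorescence over baseline after final BAM8-22 challenge near maximal dose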
MrgX1 PAM conf – human MrgX1 positive allosteric modulation, re-confirmation; activation (ratio percentage), % at 10 µM; MrgX1-HEK293, Fluo-4 calcium fluorescence, FDSS; shares compounds with MrgX1 allo act; 1,200 tested, 13% active;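 active = ratio at least 3 SD above the weak peptide control, stable starting fluorescence, no direct agonism earlier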;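 also: compound followed by low BAM8-22 agonist challenge near EC20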
HEK293 Ca flux – MrgX1 antagonist counter-screen hit in parental HEK293 cells; shares compounds with MrgX1 antagonist; Fluo-4 calcium fluorescence, FDSS; fluorescence ratio F(max-min)/F0 at 10 µM; 4,000 tested, 2% active;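 active = duplicate-averaged calcium fluorescence ratio at least three times the standard deviation of buffer wells, a nonspecific response in parental cells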
HEK293 Ca counter – counter-screen for MrgX1 allosteric activators: effect in parental HEK293 cells; 4,000 tested, 0.4% active; shares compounds with MrgX1 antagonist; parental HEK293 calcium flux, Fluo-4 fluorescence ratio; active compounds read high; AID 624114; fluorescence ratio F(max-min)/F0 at 10 µM;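 active = calcium fluorescence ratio, averaged over duplicates, at least 3 SD of the buffer-well ratio, meaning a nonspecific response in receptor-free cells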;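 also: untransfected parental HEK293 lacking MrgX1 used as counterscreen for MrgX1 allosteric activators; fluorescence change taken during the second addition on a kinetic imager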
HEK293 Ca cntr2 – activity in parental HEK293 cells lacking MrgX1 receptor; shares compounds with MrgX1 antagonist; Fluo-4 calcium fluorescence (FDSS); active compounds read high; fluorescence ratio F(max-min)/F0 at 10 µM; 4,000 tested, 8.7% active; AID 624115;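 active = calcium fluorescence ratio at least three times the spread of buffer wells, meaning a non-specific response in parental cells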
* = called active by the depositor; i = inactive; nt = not tested or not shown.

SMILES	RGS4 inh	RGS4 pot	MrgX1 ag	MrgX1 allo act	MrgX1 antagonist	MrgX1 PAM conf	HEK293 Ca flux	HEK293 Ca counter	HEK293 Ca cntr2
COc1ccc(N2C(=O)CC(Sc3nc4ccccc4s3)C2=O)cc1 (centres undefined)	i	i	i	i	i	nt	nt	nt	nt
CCCCCN1CC(=O)N2C(C)c3[nH]c4ccccc4c3C[C@H]2C1=O (some centres undefined)	i	i	i	14*	i	i	i	i	i
O=C(COc1ccc2c(c1)OCO2)NC12CC3CC(CC(C3)C1)C2	i	i	i	10.6*	i	i	i	i	i
CCN1CCN(C2=C(NS(=O)(=O)c3ccc(C)cc3)C(=O)c3ccccc3C2=O)CC1	i	i	i	i	i	nt	nt	nt	nt
N#Cc1cc(-c2ccccc2)nnc1Sc1ccc(F)cc1	i	i	i	i	i	nt	nt	nt	nt
Nc1c(C(=O)N2CCCCCC2)oc2ccccc12	i	i	i	10*	i	i	i	i	i
CN(C(=O)COC(=O)/C=C/c1ccc2ccccc2n1)C1CCS(=O)(=O)C1 (centres undefined)	i	i	i	i	i	nt	nt	nt	nt
Cc1ccc(C(C(=O)NCC2CCCO2)N(C(=O)c2snc(C(N)=O)c2N)c2ccc3c(c2)OCCO3)cc1 (centres undefined)	i	i	i	i	i	nt	nt	nt	nt
CSc1ccccc1NC(=O)c1ccccc1N(C)S(C)(=O)=O	i	i	i	8.2*	i	10.0%*	i	i	i
CCOC(=O)C(=O)NNc1ccc(F)cc1	i	i	i	i	i	nt	nt	nt	nt
O=C(Nc1nc2ccccc2[nH]1)C1CCN(S(=O)(=O)c2cccs2)CC1	i	i	i	i	i	nt	nt	nt	nt
Cc1ccc(-n2c(C)c3c(C)nnc(C)c3c2C)cc1N	i	i	i	22.2*	i	i	i	i	i
NNC(=O)CSCc1nc(-c2ccccc2)cs1	i	i	i	i	i	nt	nt	nt	nt
CCCCC(=O)NC(=S)Nc1c(C)cc(Br)cc1C	i	i	i	9.3*	i	i	i	i	i
C=CCOC(=O)C(C#N)c1nc2ccccc2nc1N1CCN(c2ccccc2OCC)CC1 (centres undefined)	i	i	i	i	i	nt	nt	nt	nt
CC(NC(=O)COc1ccccc1Cl)c1ccccc1 (centres undefined)	i	i	i	7.16*	i	i	i	i	i
Cc1ccc(-c2cc(N)n(-c3ccc(C)cc3)n2)cc1	i	i	i	7.2*	i	i	i	i	i
CC(C)c1nc(Cl)c(C#N)c2c1CSC(C)(C)C2	i	i	i	i	i	nt	nt	nt	nt
CCC(C)n1c(NC(=O)c2ccccc2)c(C#N)c2nc3ccccc3nc21 (centres undefined)	i	i	i	7.95*	i	i	i	i	i
COc1ccccc1NC(=O)C(C)Nc1ccc(C)c(Cl)c1 (centres undefined)	i	i	i	6.87*	i	i	i	i	i
CCC(=O)N(Cc1cc2cc(C)c(C)cc2[nH]c1=O)C1CCCCC1	i	i	i	7.63*	i	i	i	i	i
Cc1cccn2c(=O)c(/C=C(\C#N)C(N)=O)c(N3CCN(c4cccc(Cl)c4)CC3)nc12	i	i	i	i	i	nt	nt	nt	nt

Compound activity as filed in PubChem.
